Screening data deposited in PubChem by Broad Institute.
This is one part of a sample in which hits are shown more often than they occur.
INS-1E ATP HTS – protection of INS-1E cells from cytokine death, primary screen, ATP luminescence, single point. INS-1E cytokine-induced death, 48 h; normalised: neutral wells 0, positive control 100. protection from cytokine-induced ATP loss, % at 10 µM. actives 0.1% (n = 20,000). AID 488910, 2010;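 active = mean replicate protection from cytokine-induced ATP loss at least 50% and at least 75% of replicates each reaching 50%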
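Assay system – rat INS-1E insulinoma cell line · Quantity – 8000 cells per well · Buffer or medium – RPMI without phenol red, 5% FBS · Schedule – 48 h co-treatment, 10 min post-lysis read · Technique – luminescent ATP assay (CellTiter-Glo)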
T cruzi HTS – inhibitors of intracellular Trypanosoma cruzi, primary screen, cell-based, plate reader, single point, set 2; AID 651903, 2012; activity score (inhibition), % at 5.01 µM; intracellular Trypanosoma cruzi in host cells; actives 4.9% (n = 22,000); in the data active = activity score above about 55%;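 also: parasites and compound incubated about four days before reading; 0% = median of neutral control wells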
A1 apoptosis 2 – A1 inhibitors via caspase activation, primary screen, cell-based, luminescence, HTS, two replicates; 24,000 tested, under 10 active; caspase activation, % (no concentration beside the values); MEF A1-2A-BIM cells, caspase-Glo luminescence, 3 h; percent of clofoctol response, DMSO zero; in the data active = caspase activation above about 5.9%
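Material: mouse embryonic fibroblasts co-expressing A1 and BIM (A1-2A-BIM), primed for A1 dependence / Quantity: 2500 cells/well / Buffer or medium: RPMI-1640 growth medium with 10% FBS / Doses: 50 nL compound per well, pinned / Schedule: 3 h compound exposure at 37 °C / Signal: Caspase-Glo luminescence (DEVD substrate) / Measure: Caspase-3/7 activation, seen as rise in luminescence signal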
* marks the source's active call; other numbers are inactive results; / = not tested or not shown.

SMILES	INS-1E ATP HTS	T cruzi HTS	A1 apoptosis 2
COc1ccc(CN(C)C[C@@H]2Oc3ccc(NS(=O)(=O)c4ccc(C)cc4)cc3CC(=O)N([C@H](C)CO)C[C@H]2C)cc1	8	68*	/
C[C@@H]1CN([C@H](C)CO)C(=O)c2cc(NC(=O)Nc3ccc(C(F)(F)F)cc3)ccc2O[C@@H](C)CCCCO[C@H]1CN(C)Cc1ccc2c(c1)OCO2	/	/	1
CC(C)NC(=O)Nc1cccc2c1O[C@@H](CN(C)Cc1ccc(C(=O)Nc3ccccc3N)cc1)[C@@H](C)CN([C@H](C)CO)C2=O	-14	31	-2
C[C@H]1CN([C@@H](C)CO)C(=O)c2cccc(NC(=O)c3nc4ccccc4s3)c2O[C@H]1CN(C)Cc1ccc(-c2ccccc2)cc1	-23	23	-1
C[C@H](CO)N1C[C@H](C)[C@H](CN(C)C(=O)Nc2cccc3ccccc23)Oc2ncc(C#Cc3ccc(C(F)(F)F)cc3)cc2C1=O	/	85*	0
CN(C)CCCOc1ccc(/C=N/NC(=O)CCCCCCC(=O)Nc2ccccc2O)cc1	-3	87*	/
C[C@@H]1CCCCO[C@@H](CN(C)Cc2ccc(C(F)(F)F)cc2)[C@@H](C)CN([C@H](C)CO)C(=O)c2cc(NS(=O)(=O)c3ccc(F)cc3)ccc2O1	-63	64*	/
C[C@@H]1CN([C@H](C)CO)C(=O)Cc2cc(NS(=O)(=O)c3ccc(F)cc3)ccc2O[C@@H]1CN(C)Cc1ccc(Oc2ccccc2)cc1	-32	69*	0
C[C@H](CO)N1C[C@H](C)[C@H](CN(C)C)Oc2c(NC(=O)Nc3ccc(C(F)(F)F)cc3)cccc2C1=O	-5	81*	0
Cc1noc(C)c1S(=O)(=O)Nc1ccc2c(c1)CC(=O)N([C@H](C)CO)C[C@H](C)[C@H](CN(C)Cc1ccc(Cl)c(Cl)c1)O2	-10	53	1
CC(C)NC(=O)Nc1ccc2c(c1)C(=O)N([C@H](C)CO)C[C@H](C)[C@@H](CN(C)S(=O)(=O)c1cn(C)cn1)OCCCC[C@H](C)O2	/	/	0
C[C@@H]1CN([C@H](C)CO)C(=O)c2cc(NC(=O)Nc3ccc(C(F)(F)F)cc3)ccc2O[C@@H]1CN(C)Cc1ccccc1	-31	14	-1
C[C@@H]1CN([C@H](C)CO)C(=O)c2cccc(NC(=O)Nc3ccc(F)cc3)c2O[C@H]1CN(C)Cc1ccc(-c2ccccc2)cc1	0	-13	0
C[C@@H]1CN([C@H](C)CO)C(=O)c2cc(NC(=O)Nc3ccc(C(F)(F)F)cc3)ccc2O[C@@H]1CN(C)S(=O)(=O)c1ccccc1	-1	11	1
C[C@@H]1CCCCO[C@H](CN(C)C(=O)Nc2ccc(C(F)(F)F)cc2)[C@H](C)CN([C@H](C)CO)C(=O)c2cc(NC(=O)c3ccccc3)ccc2O1	/	/	-1
C[C@@H]1CN([C@@H](C)CO)C(=O)c2cc(NC(=O)Nc3ccc4c(c3)OCO4)ccc2O[C@@H](C)CCCCO[C@H]1CN(C)CC1CCCCC1	/	/	1
COc1ccc(CN(C)C[C@@H]2Oc3ccc(NC(=O)Nc4ccccc4)cc3CC(=O)N([C@@H](C)CO)C[C@H]2C)cc1	/	/	0
COc1ccc(S(=O)(=O)N(C)C[C@H]2Oc3ccc(NS(=O)(=O)c4ccc(C)cc4)cc3CC(=O)N([C@H](C)CO)C[C@H]2C)cc1	7	64*	1
C[C@@H]1CN([C@H](C)CO)C(=O)Cc2cc(NC(=O)Cc3ccccc3)ccc2O[C@H]1CN(C)Cc1ccc(C(=O)Nc2ccccc2N)cc1	-20	30	1
Cc1noc(C)c1S(=O)(=O)N(C)C[C@@H]1OCCCC[C@@H](C)Oc2ccc(NC(=O)CCC(F)(F)F)cc2C(=O)N([C@H](C)CO)C[C@@H]1C	4	-2	/
C[C@@H]1CCCCO[C@H](CN(C)C(=O)Nc2ccc(C(F)(F)F)cc2)[C@@H](C)CN([C@H](C)CO)C(=O)c2cc(NS(=O)(=O)c3ccc(Cl)cc3)ccc2O1	-47	66*	0
Cc1ccc(S(=O)(=O)Nc2ccc3c(c2)CC(=O)N([C@@H](C)CO)C[C@H](C)[C@H](CN(C)Cc2ccc(-c4ccccc4)cc2)O3)cc1	-32	27	0
C[C@@H]1CN([C@@H](C)CO)C(=O)c2cccc(NC(=O)Nc3ccc(C(F)(F)F)cc3)c2O[C@@H]1CN(C)Cc1ccc2c(c1)OCO2	-33	61*	1
Cc1cc(C(=O)Nc2cccc3c2O[C@H](CN(C)Cc2ccc(C(=O)Nc4ccccc4N)cc2)[C@@H](C)CN([C@@H](C)CO)C3=O)n(C)n1	0	46	/
C[C@H](CO)N1C[C@H](C)[C@H](CN(C)Cc2ccc(Cl)c(Cl)c2)Oc2ccc(NS(=O)(=O)c3ccccc3)cc2CC1=O	-5	38	0
